Assay results published in ChEMBL document CHEMBL1914378, “Synthesis and apoptosis inducing ability of new anilino substituted pyrimidine sulfonamides as potential anticancer agents” (Eur J Med Chem, 2011).
Where a name gives a salt, the structure may show the parent alone. The source made the active and inactive calls. No cut-off for these calls is given here.

Tests used:
[1] = test system: K562; test: Cytotoxicity against human K562 cells after 24 hrs by MTT assay; type: functional, cell-based; conditions: K562, 24 h
[2] = test system: MCF7; test: Cytotoxicity against human MCF7 cells after 24 hrs by MTT assay; type: functional, cell-based; conditions: MCF7, 24 h
[3] = test system: MDA-MB-231; test: Cytotoxicity against human MDA-MB-231 cells after 24 hrs by MTT assay; type: functional, cell-based; conditions: MDA-MB-231, 24 h
[4] = test system: K562; test: Inhibition of NF-kappaB p65 in human K562 cells assessed as down regulation of STAT3 protein level at 10 uM after 24 hrs by Western blot analysis; type: cell-based
How it was run: (§1)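 K562 cells treated 24 h with compound at 10 (micro)M; lysed in ice-cold RIPA with protease/phosphatase inhibitors, centrifuged 12,000 rpm 10 min, protein by Bradford. 30 µg per lane on 12% SDS-PAGE, PVDF transfer, blocked 2 h RT in TBST with 5% blocking powder. Primary antibody 4 °C overnight, HRP secondary 1:2000 1 h RT; chemiluminescence; β-actin loading control; untreated cells as control.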

[5] = test system: K562; test: Antiproliferative activity against human K562 cells assessed as down regulation of c-myc protein expression at 10 uM after 24 hrs by Western blot analysis relative to control; type: functional, cell-based; how it was run: as §1
[6] = test system: K562; test: Induction of apoptosis in human K562 cells assessed as effect on TNFR1 protein expression at 10 uM after 24 hrs by Western blot analysis; type: functional, cell-based
[7] = test system: K562; test: Antiproliferative activity against human K562 cells assessed as reduction in incorporation of BrdU into cellular DNA at 10 uM after 24 hrs; type: functional, cell-based
How it was run: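 K562 cells seeded 15,000/well, grown 24 h, then labelled with BrdU 5 h at RT, then exposed to compound at final 10 (micro)M for 24 h. Detection by anti-BrdU, HRP secondary (1:2000) 30 min, TMB substrate 30 min at room temperature; optical density read at 450 nm.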

[8] = test system: K562; test: Induction of apoptosis in human K562 cells assessed as DNA fragmentation at 10 uM after 24 hrs by TUNEL assay; type: functional, cell-based
How it was run: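 TUNEL on K562 cells after 24 h exposure at 10 (micro)M: TdT-mediated incorporation of fluorescein-dUTP at free 3'-OH ends of fragmented DNA, run per kit maker's protocol; green-stained cells scored as TUNEL-positive; untreated cells as staining control.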

[9] = test system: K562; test: Cell cycle arrest in human K562 cells at G1 phase assessed as decrease in cyclin D1 protein level at 10 uM after 24 hrs by Western blot analysis relative to control; type: functional, cell-based; how it was run: as §1
[10] = test system: K562; test: Cell cycle arrest in human K562 cells at G1 phase assessed as decrease in CDK4 protein level at 10 uM after 24 hrs by Western blot analysis relative to control; type: functional, cell-based; how it was run: as §1
[11] = test system: K562; test: Induction of apoptosis in human K562 cells assessed as upregulation of caspase3 protein expression at 10 uM after 24 hrs by Western blot analysis; type: functional, cell-based; how it was run: as §1
[12] = test system: K562; test: Induction of apoptosis in human K562 cells assessed as upregulation of caspase7 protein expression at 10 uM after 24 hrs by Western blot analysis; type: functional, cell-based; how it was run: as §1
[13] = test system: K562; test: Inhibition of NF-kappaB p65 in human K562 cells at 10 uM after 24 hrs by Western blot analysis; type: cell-based; how it was run: as §1
[14] = test system: K562; test: Inhibition of NF-kappaB p65 in human K562 cells assessed as decrease of S473 phosphorylated Akt1 level at 10 uM after 24 hrs by Western blot analysis; type: cell-based; how it was run: as §1

SMILES | IC50 [1] [µM] | IC50 [2] [µM] | IC50 [3] [µM] | Activity [4] | Activity [5] | Activity [6] | Activity [7] | Activity [8] | Activity [9] | Activity [10] | Activity [11] | Activity [12] | Activity [13] | Activity [14]
COc1cc(-c2ccnc(Nc3cc(NS(=O)(=O)c4ccc5ccccc5c4)ccc3C)n2)cc(OC)c1OC | 9.81 | 11.6 | 7.55 |  |  |  |  |  |  |  |  |  |  | 
COc1cc(-c2ccnc(Nc3cc(NS(=O)(=O)c4ccc(-c5ccccc5)cc4)ccc3C)n2)cc(OC)c1OC | 5.6 | 9.33 | 6.93 | Active | Active | inactive | Active | Active | Active | Active | Active | Active | Active | Active
COc1ccc(S(=O)(=O)Nc2ccc(C)c(Nc3nccc(-c4cc(OC)c(OC)c(OC)c4)n3)c2)cc1 | 9.12 | 12.3 | 6.86 |  |  |  |  |  |  |  |  |  |  | 
Cc1ccc(NC(=O)c2ccc(CN3CCN(C)CC3)cc2)cc1Nc1nccc(-c2cccnc2)n1 [IMATINIB MESYLATE] | 0.21 | 0.83 | 1.8 |  |  |  |  |  |  |  |  |  |  | 
COc1ccc(S(=O)(=O)Nc2ccc(C)c(Nc3nccc(-c4cc(OC)c(OC)c(OC)c4)n3)c2)cc1OC | 8.57 | 11.6 | 7.48 | Active |  | inactive | Active | Active | Active | Active | Active | Active |  | Active
Cc1ccc(NS(=O)(=O)c2cnc3ccccc3c2)cc1Nc1nccc(-c2cccnc2)n1 | 5.88 | 9.96 | 7.31 | Active |  | inactive | Active | Active | Active | Active | Active | Active | inactive | Active
Cc1ccc(NS(=O)(=O)c2ccc3ccccc3c2)cc1Nc1nccc(-c2cccnc2)n1 | 9.89 | 12 | 8.31 |  |  |  |  |  |  |  |  |  |  | 
Cc1ccc(NS(=O)(=O)c2ccc(-c3ccccc3)cc2)cc1Nc1nccc(-c2cccnc2)n1 | 9.49 | 11.9 | 8 |  |  |  |  |  |  |  |  |  |  | 
Cc1ccc(NS(=O)(=O)c2ccc(Cl)cc2)cc1Nc1nccc(-c2cccnc2)n1 | 10.2 | 11.8 | 7.79 |  |  |  |  |  |  |  |  |  |  | 
